Source: ChEMBL document CHEMBL1122848, “5-(Haloalkyl)-2'-deoxyuridines: a novel type of potent antiviral nucleoside analogue” (1985)
In brackets after ≈: the same amount, converted by molar mass.

Tests used:
Human alphaherpesvirus 2 = assay: Minimum inhibitory concentration against HSV-2.; type: functional
Method in brief: (§1)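 CPE-inhibition assay in HEp-2 cells. Compound was serially diluted 3-fold in E-MEM, then virus (HSV-1 Brand or HSV-2 K979) and a cell suspension in E-MEM plus 15% FCS were added together. Virus input gave 90–100% CPE in infected controls after 3 days. Plates were then fixed and stained, and CPE was scored.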

Human alphaherpesvirus 1 = assay: Minimum inhibitory concentration against HSV-1.; type: functional; method in brief: as §1
HEp-2 = assay: Minimum toxic effect against HEp-2 cells.; type: functional, Homo sapiens
Method in brief: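 Uninfected HEp-2 cells were exposed to 3-fold serial dilutions of compound in E-MEM with FCS, run alongside the CPE assay. Cell density was set to reach a monolayer in 1–2 days. Plates were fixed and stained at 3 days. MTC is the lowest concentration causing visible toxic effects.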

Mus musculus [1] = assay: In vivo evaluation for the percent survivors in systemic HSV-1 infection of Mice administered through oral route at a dose 50 mg/kg per day; type: functional
Method in brief: (§2)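 Systemic infection model in hairless (hr/hr) mice weighing 18–20 g, twelve per group. Mice were inoculated i.p. with HSV-1 (Brand) at 2 × 10⁵ PFU/0.2 mL per mouse. Compound was given twice a day i.p. or by oral gavage at the stated daily dose. Read-out was percent survivors.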

Mus musculus [2] = assay: In vivo evaluation for the percent survivors in systemic HSV-1 infection of Mice administered intraperitoneally at a dose 1 mg/kg per day; type: functional; settings: route intraperitoneal; method in brief: as §2
Mus musculus [3] = assay: Effect of delayed treatment on mortality of systemically infected mice at 25 mg/kg per day administered Intraperitoneally after 24 hr of start of treatment; type: functional; settings: route intraperitoneal
Method in brief: (§3)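 Hairless (hr/hr) mice, 18–20 g, ten per group, inoculated intraperitoneally with HSV-1 strain Brand at 2 × 10⁵ PFU/0.2 mL per mouse. Dosing was 25 mg/kg per day, given twice daily either intraperitoneally or orally by gavage. Treatment started at 3, 24, 48 or 72 h post-infection. Read-out was percent survivors.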

Mus musculus [4] = assay: In vivo evaluation for the percent survivors in systemic HSV-1 infection of Mice administered through oral route at a dose 5 mg/kg per day; type: functional; method in brief: as §2
Mus musculus [5] = assay: Effect of delayed treatment on mortality of systemically infected mice at 25 mg/kg per day administered through oral route after 3 hr of start of treatment; type: functional; method in brief: as §3
Mus musculus [6] = assay: Effect of delayed treatment on mortality of systemically infected mice at 25 mg/kg per day administered through oral route after 72 hr of start of treatment; type: functional; method in brief: as §3
Mus musculus [7] = assay: Effect of delayed treatment on mortality of systemically infected mice at 25 mg/kg per day administered through oral route after 48 hr of start of treatment; type: functional; method in brief: as §3
Mus musculus [8] = assay: In vivo evaluation for the percent survivors in systemic HSV-1 infection of Mice administered intraperitoneally at a dose 25 mg/kg per day; type: functional; settings: route intraperitoneal; method in brief: as §2
Mus musculus [9] = assay: In vivo evaluation for the percent survivors in systemic HSV-1 infection of Mice administered intraperitoneally at a dose 10 mg/kg per day; type: functional; settings: route intraperitoneal; method in brief: as §2
Mus musculus [10] = assay: In vivo evaluation for the percent survivors in systemic HSV-1 infection of Mice administered through oral route at a dose 2.5 mg/kg per day; type: functional; method in brief: as §2
Mus musculus [11] = assay: Effect of delayed treatment on mortality of systemically infected mice at 25 mg/kg per day administered through oral route after 24 hr of start of treatment; type: functional; method in brief: as §3
Mus musculus [12] = assay: Effect of delayed treatment on mortality of systemically infected mice at 25 mg/kg per day administered Intraperitoneally after 72 hr of start of treatment; type: functional; settings: route intraperitoneal; method in brief: as §3
Mus musculus [13] = assay: Effect of delayed treatment on mortality of systemically infected mice at 25 mg/kg per day administered Intraperitoneally after 48 hr of start of treatment; type: functional; settings: route intraperitoneal; method in brief: as §3
Mus musculus [14] = assay: In vivo evaluation for the percent survivors in systemic HSV-1 infection of Mice administered intraperitoneally at a dose 50 mg/kg per day; type: functional; settings: route intraperitoneal; method in brief: as §2
Mus musculus [15] = assay: In vivo evaluation for the percent survivors in systemic HSV-1 infection of Mice administered through oral route at a dose 25 mg/kg per day; type: functional; method in brief: as §2
Mus musculus [16] = assay: In vivo evaluation for the percent survivors in systemic HSV-1 infection of Mice administered intraperitoneally at a dose 100 mg/kg per day; type: functional; settings: route intraperitoneal; method in brief: as §2
Mus musculus [17] = assay: In vivo evaluation for the percent survivors in systemic HSV-1 infection of Mice administered intraperitoneally at a dose 5 mg/kg per day; type: functional; settings: route intraperitoneal; method in brief: as §2
Mus musculus [18] = assay: Effect of delayed treatment on mortality of systemically infected mice at 25 mg/kg per day administered Intraperitoneally after 3 hr of start of treatment; type: functional; settings: route intraperitoneal; method in brief: as §3
Mus musculus [19] = assay: In vivo evaluation for the percent survivors in systemic HSV-1 infection of Mice administered through intraperitoneal at a dose 100 mg/kg per day; type: functional; method in brief: as §2
Mus musculus [20] = assay: In vivo evaluation for the percent survivors in systemic HSV-1 infection of Mice administered through intraperitoneal at a dose 10 mg/kg per day; type: functional; method in brief: as §2
Mus musculus [21] = assay: In vivo evaluation for the percent survivors in systemic HSV-1 infection of Mice administered through intraperitoneal at a dose 1 mg/kg per day; type: functional; method in brief: as §2
Mus musculus [22] = assay: In vivo evaluation for the percent survivors in systemic HSV-1 infection of Mice administered through at a dose 25 mg/kg per day; type: functional; method in brief: as §2
Mus musculus [23] = assay: In vivo evaluation for the percent survivors in systemic HSV-1 infection of Mice administered through intraperitoneal at a dose 50 mg/kg per day; type: functional; method in brief: as §2
Mus musculus [24] = assay: In vivo evaluation for the percent survivors in systemic HSV-1 infection of Mice administered through intraperitoneal at a dose 5 mg/kg per day; type: functional; method in brief: as §2

Compound	MIC (Human alphaherpesvirus 2) [µg/mL]	MIC (Human alphaherpesvirus 1) [µg/mL]	MTC (HEp-2) [µg/mL]	also measured
Nc1ncnc2c1ncn2[C@@H]1O[C@H](CO)[C@@H](O)[C@@H]1O [VIDARABINE]	10 (≈ 37.4 µM)	10 (≈ 37.4 µM)	100	–
O=c1[nH]c(=O)n(C2CC(O)C(CCl)O2)cc1CCCCl (stereo not given)	> 100	> 100	330	–
COC(=O)/C=C/c1cn([C@H]2C[C@H](O)[C@@H](CO)O2)c(=O)[nH]c1=O	30 (≈ 96.1 µM)	0.3 (≈ 0.961 µM)	100	–
O=c1[nH]c(=O)n(C2CC(O)C(CI)O2)cc1CCI (stereo not given)	> 100	30 (≈ 61 µM)	100	–
O=c1[nH]c(=O)n([C@H]2C[C@H](O)[C@@H](CO)O2)cc1CCO	100 (≈ 367 µM)	100 (≈ 367 µM)	330	–
O=c1[nH]c(=O)n([C@@H]2C[C@H](O)[C@@H](CO)O2)cc1CCBr	> 100	3 (≈ 8.95 µM)	330	–
O=c1[nH]c(=O)n(C2CC(O)C(CCl)O2)cc1CCCl (stereo not given)	> 100	100 (≈ 323 µM)	330	–
O=c1[nH]c(=O)n([C@@H]2C[C@H](O)[C@@H](CO)O2)cc1CCCl	100 (≈ 344 µM)	3 (≈ 10.3 µM)	100	–
O=c1[nH]c(=O)n([C@H]2C[C@H](O)[C@@H](CO)O2)cc1CCCl	3 (≈ 10.3 µM)	0.03 (≈ 0.103 µM)	330	Survivors (Mus musculus [1]): 100%; Survivors (Mus musculus [2]): 75%; Survivors (Mus musculus [3]): 100%; Survivors (Mus musculus [4]): 67%; Survivors (Mus musculus [5]): 80%; Survivors (Mus musculus [6]): 70%; Survivors (Mus musculus [7]): 100%; Survivors (Mus musculus [8]): 83%; Survivors (Mus musculus [9]): 91%; Survivors (Mus musculus [10]): 82%; Survivors (Mus musculus [11]): 90%; Survivors (Mus musculus [12]): 60%; Survivors (Mus musculus [13]): 80%; Survivors (Mus musculus [14]): 92%; Survivors (Mus musculus [15]): 100%; Survivors (Mus musculus [16]): 100%; Survivors (Mus musculus [17]): 92%; Survivors (Mus musculus [18]): 100%
O=c1[nH]c(=O)n([C@H]2C[C@H](O)[C@@H](CO)O2)cc1I [IDOXURIDINE]	0.3 (≈ 0.847 µM)	0.3 (≈ 0.847 µM)	100	–
O=c1[nH]c(=O)n([C@H]2C[C@H](O)[C@@H](CO)O2)cc1CCCO	> 100	> 100	330	–
O=c1[nH]c(=O)n([C@H]2C[C@H](O)[C@@H](CO)O2)cc1/C=C/Br [BRIVUDINE]	3 (≈ 9.01 µM)	0.003 (≈ 0.00901 µM)	100	Survivors (Mus musculus [1]): 8%; Survivors (Mus musculus [4]): 0%; Survivors (Mus musculus [19]): 33%; Survivors (Mus musculus [20]): 18%; Survivors (Mus musculus [10]): 0%; Survivors (Mus musculus [21]): 33%; Survivors (Mus musculus [22]): 8%; Survivors (Mus musculus [23]): 33%; Survivors (Mus musculus [15]): 0%; Survivors (Mus musculus [24]): 25%
Nc1nc2c(ncn2COCCO)c(=O)[nH]1 [ACYCLOVIR]	3 (≈ 13.3 µM)	0.3 (≈ 1.33 µM)	330	Survivors (Mus musculus [1]): 92%; Survivors (Mus musculus [4]): 9%; Survivors (Mus musculus [19]): 91%; Survivors (Mus musculus [20]): 83%; Survivors (Mus musculus [10]): 0%; Survivors (Mus musculus [21]): 54%; Survivors (Mus musculus [22]): 100%; Survivors (Mus musculus [23]): 100%; Survivors (Mus musculus [15]): 55%; Survivors (Mus musculus [24]): 75%
O=c1[nH]c(=O)n([C@H]2C[C@H](O)[C@@H](CO)O2)cc1CCBr	100 (≈ 298 µM)	3 (≈ 8.95 µM)	100	–
O=C([O-])P(=O)([O-])[O-].[Na+].[Na+].[Na+] [FOSCARNET SODIUM]	30	10	330	–
O=c1[nH]c(=O)n(C2CC(O)C(CBr)O2)cc1CCBr (stereo not given)	100 (≈ 251 µM)	30 (≈ 75.4 µM)	330	–
O=c1[nH]c(=O)n([C@H]2C[C@H](O)[C@@H](CO)O2)cc1CCI	30 (≈ 78.5 µM)	1 (≈ 2.62 µM)	330	–
O=c1nc2c(cn1[C@H]1C[C@H](O)[C@@H](CO)O1)CCO2	> 100	> 100	330	–
O=c1[nH]c(=O)n([C@H]2C[C@H](O)[C@@H](CO)O2)cc1CCCCl	30 (≈ 98.4 µM)	0.3 (≈ 0.984 µM)	100	–
